Measurements gathered from unrelated publications.
Protocols differ between the studies behind these lines.
Read-out: cell growth or viability

SMILES	cell line	test	setting	IC50
c1ccc(-c2cnc3c(n2)CCCC3)cc1	MCF-10A	–	48 h	> 50 µM
O=C(C=C[c-]1cccc1)c1sccc1Br.[Fe+2].c1cc[cH-]c1	4T1	MTT	72 h	32.9 µM
CCCCc1ccc2[nH]c(NC(=O)OC)nc2c1	GTL 16	CCK-8	72 h	0.284 µM
Cc1ccc(C(=O)Nc2ccc(Oc3cc4cnn(C)c4cc3-c3cn[nH]c3)c(F)c2)c(=O)n1-c1ccc(F)cc1	NCI-H1993	ATP luminescence	–	0.076 µM
O=C1CCCCC1C1C2C=CC=CC1C(C1CC1)=C2 (stereo not shown)	K562	flow cytometry	–	0.017 µM
CC1(C)S[C@@H]2[C@H](NC(=O)[C@H](N)c3ccc(O)cc3)C(=O)N2[C@H]1C(=O)O	VCaP	CCK-8	72 h	> 30 µM
O=C(Nc1nnnn1C1CCCCC1)c1ccc2ccccc2c1	MCF-10A	–	48 h	81 µM
CC(C)c1cccc(C(C)C)c1N1CCN(c2c(C(C)C)cccc2C(C)C)C1=[Se]	HCT-15	MTT	72 h	15.8 µM
O=C(c1cc(Cl)c(Cl)[nH]1)c1c(O)ccc(Cc2cc(C(c3csc(-c4ccccc4O)n3)c3ccc(O)c(C(=O)c4cc(Cl)c(Cl)[nH]4)c3O)c(O)c(C(=O)c3cc(Cl)c(Cl)[nH]3)c2O)c1O (stereo not shown)	MDCK	MTT	72 h	28 µg/mL
CC(C)C[C@H](NC(=O)[C@H](Cc1ccccc1)NC(=O)c1cnccn1)B(O)O	SCLC-21H	ATP luminescence	–	0.011 µM
Clc1ccc(N2CCN(Cc3c[nH]c4ncccc34)CC2)cc1	CAL-27	–	72 h	> 20 µM
CCCCOc1cccc(-c2cnc3c(n2)CCCC3)c1	MCF-10A	–	48 h	> 50 µM
Nc1nc(Nc2ccccc2)nc2c1ncn2[C@@H]1O[C@H](CO)[C@@H](O)[C@H]1O	CAL-27	–	72 h	> 20 µM
S=C(NN=Cc1ccc(Cl)s1)Nc1ccccc1	CRFK	–	–	10.1 µM
COc1ccc(-c2cnc3c(n2)CCCC3)nc1	MCF-10A	–	48 h	> 50 µM
CC(=O)CC(c1ccccc1)c1c(O)c2ccccc2oc1=O (stereo not shown)	CAL-27	–	72 h	> 20 µM

SMILES	cell line	test	setting	IC50
O=C(O)c1cc(/N=N/c2ccc(S(=O)(=O)Nc3ccccn3)cc2)ccc1O	VCaP	CCK-8	72 h	> 30 µM
CCOc1ccc(-c2cnc3c(n2)CCCC3)cc1	MCF-10A	–	48 h	> 50 µM
CC(C)c1cc(-c2n[nH]c(=O)n2-c2ccc3c(ccn3C)c2)c(O)cc1O	MDA-MB-415	imaging	24 h	0.024 µM
C[C@H]1[C@@H](O)O[C@@H]2O[C@@]3(C)CC[C@H]4[C@H](C)CC[C@@H]1[C@@]24OO3	MCF-10A	CCK-8	48 h	44.4 µM
Cc1cn([C@H]2C[C@H](N=[N+]=[N-])[C@@H](CO)O2)c(=O)[nH]c1=O	VCaP	CCK-8	72 h	> 30 µM
NCCc1ccc(O)c(O)c1	CAL-27	–	72 h	> 20 µM
Cc1cc(NC(=O)c2cccc3cc(-c4cccc5[nH]nc(N)c45)ccc23)ccc1F	GL261	CCK-8	72 h	> 20 µM
CN(C)CC[C@@H](c1ccc(Cl)cc1)c1ccccn1	CAL-27	–	72 h	> 20 µM
COc1cc(Nc2nccc(-c3cnn4nc(OC)ccc34)n2)cc(C(F)(F)F)c1	OVK18	ATP luminescence	–	0.41 µM
CCN(CC)CCOC(=O)C1(c2ccc([N+](=O)[O-])cc2)CCCC1	CAL-27	–	72 h	> 20 µM
c1ccc(-c2cccc(-c3cnc4c(n3)CCCC4)c2)cc1	MCF-10A	–	48 h	> 50 µM
COc1cc(C2Oc3cc([C@H]4Oc5cc(O)cc(O)c5C(=O)[C@@H]4O)ccc3OC2CO)ccc1O (stereo partly shown)	SNU-423	CCK-8	72 h	18.8 µM
CC(C)C(=O)SCCCCCCC(=O)Nc1nc(-c2ccccc2)cs1	CAL-27	–	72 h	1.15 µM
COc1cccc2c1C(=O)c1c(O)c3c(c(O)c1C2=O)C[C@@](O)(C(=O)CO)C[C@@H]3O[C@H]1C[C@H](N)[C@H](O)[C@H](C)O1	MCF-10A	–	48 h	2.17 µM
CN(C)c1ccc2cc(C(=O)N[C@@H](CCCNC(=N)CCl)C(=O)NCc3ccccc3)ccc2c1	4T1	–	48 h	11.9 µM
